# Test results: ChEMBL document CHEMBL1142299, “Coumarin as attractive casein kinase 2 (CK2) inhibitor scaffold: an integrate approach to elucidate the putative binding motif and explain structure-activity relationships” (J Med Chem, 2008)
# Experiment: Inhibition of CK2 in rat liver
# Summary of the method: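 Native CK2 purified from rat liver. Started with kinase, stopped at 10 min with orthophosphoric acid. Read by phosphocellulose filter binding and counting. Three independent experiments, values averaged.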
IC50,Ki,SMILES
35 µM,–,O=c1ccc2c(O)cc(O)cc2o1
> 40 µM,–,COc1cc(O)cc2oc(=O)c(C)cc12
118 µM,–,CCOC(=O)c1cc2c(Br)cccc2oc1=O
10.5 µM,–,Cc1c(Br)c(=O)oc2c(O)c(O)ccc12
30 µM,–,Cc1cc(=O)oc2c(C)c(O)c([N+](=O)[O-])cc12
0.4 µM,–,O=c1c2c(O)cccc2oc2c([N+](=O)[O-])ccc(O)c12
0.3 µM,–,Cc1cc(=O)oc2cc3c([N+](=O)[O-])c(O)ccc3cc12
0.11 µM,–,O=C(O)/C=C/c1cc(Br)c(Br)c(Br)c1Br
> 40 µM,–,O=c1cc(CCl)c2ccc(O)cc2o1
> 100 µM,–,COc1c(O)c(-c2ccnnc2)cc2ccc(=O)oc12
> 40 µM,–,Cc1cc(=O)oc2c(C=O)c(O)ccc12
2 µM,–,Cc1c(Br)c(=O)oc2c(Br)c(O)c(O)cc12
3.3 µM,–,Cc1c(Br)c(=O)oc2c(C=O)c(O)ccc12
0.1 µM,0.06 µM,Cc1c(Br)c(=O)oc2c(Br)c(O)ccc12
> 40 µM,–,Cc1c(Br)c(=O)oc2c(Br)c(N)ccc12
35 µM,–,"Cc1cc(=O)oc2cc(O)cc(O)c12 [5,7-DIHYDROXY-4-METHYLCOUMARIN]"
0.04 µM,–,O=c1oc2c(O)c(O)cc3c(=O)oc4c(O)c(O)cc1c4c23 [ELLAGIC ACID]
> 100 µM,–,Cc1cc(=O)oc2cc(O)ccc12 [HYMECROMONE]
> 100 µM,–,O=c1ccc2ccc(O)cc2o1 [UMBELLIFERONE]
